Data from BindingDB's records for doi:10.1021/jm970240y (Sanofi Recherche, 1997).

Target: Integrin alpha-IIb/beta-3 (Homo sapiens, UniProt P08514+P05106)
Assay: In vitro inhibition of ADP-induced (2.5 uM) human platelet aggregation.
Outline: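 Human PRP from citrated blood (0.38% final) of unmedicated donors, spun 1000g 10 min; compound added in DMSO (0.01% final) 1 min before 2.5 μM ADP. Aggregation by Born method, measured as maximum curve height; percent inhibition calculated against vehicle-alone aggregation.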

Sequence of Integrin alpha-IIb/beta-3 (P05106 27-788 limits assumed): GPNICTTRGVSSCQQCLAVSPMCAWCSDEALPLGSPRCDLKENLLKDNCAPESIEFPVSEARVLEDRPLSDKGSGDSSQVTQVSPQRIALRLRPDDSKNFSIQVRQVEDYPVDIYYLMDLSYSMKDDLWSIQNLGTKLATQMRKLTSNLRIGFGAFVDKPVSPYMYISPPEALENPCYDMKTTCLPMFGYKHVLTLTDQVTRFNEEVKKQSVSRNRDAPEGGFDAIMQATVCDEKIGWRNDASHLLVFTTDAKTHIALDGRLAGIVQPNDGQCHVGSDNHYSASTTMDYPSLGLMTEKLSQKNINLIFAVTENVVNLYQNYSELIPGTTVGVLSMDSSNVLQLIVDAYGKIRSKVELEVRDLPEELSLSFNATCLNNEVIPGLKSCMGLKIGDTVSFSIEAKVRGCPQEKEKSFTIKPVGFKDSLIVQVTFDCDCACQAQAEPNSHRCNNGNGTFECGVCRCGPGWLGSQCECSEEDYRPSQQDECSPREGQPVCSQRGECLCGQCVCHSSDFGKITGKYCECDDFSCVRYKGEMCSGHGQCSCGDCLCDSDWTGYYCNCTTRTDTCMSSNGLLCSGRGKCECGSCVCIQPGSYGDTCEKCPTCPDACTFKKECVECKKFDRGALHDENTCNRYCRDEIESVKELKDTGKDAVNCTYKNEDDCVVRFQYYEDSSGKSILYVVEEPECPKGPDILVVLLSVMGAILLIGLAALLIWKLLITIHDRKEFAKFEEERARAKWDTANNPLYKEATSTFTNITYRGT
Sequence of Integrin alpha-IIb/beta-3 (P08514 32-887 limits assumed): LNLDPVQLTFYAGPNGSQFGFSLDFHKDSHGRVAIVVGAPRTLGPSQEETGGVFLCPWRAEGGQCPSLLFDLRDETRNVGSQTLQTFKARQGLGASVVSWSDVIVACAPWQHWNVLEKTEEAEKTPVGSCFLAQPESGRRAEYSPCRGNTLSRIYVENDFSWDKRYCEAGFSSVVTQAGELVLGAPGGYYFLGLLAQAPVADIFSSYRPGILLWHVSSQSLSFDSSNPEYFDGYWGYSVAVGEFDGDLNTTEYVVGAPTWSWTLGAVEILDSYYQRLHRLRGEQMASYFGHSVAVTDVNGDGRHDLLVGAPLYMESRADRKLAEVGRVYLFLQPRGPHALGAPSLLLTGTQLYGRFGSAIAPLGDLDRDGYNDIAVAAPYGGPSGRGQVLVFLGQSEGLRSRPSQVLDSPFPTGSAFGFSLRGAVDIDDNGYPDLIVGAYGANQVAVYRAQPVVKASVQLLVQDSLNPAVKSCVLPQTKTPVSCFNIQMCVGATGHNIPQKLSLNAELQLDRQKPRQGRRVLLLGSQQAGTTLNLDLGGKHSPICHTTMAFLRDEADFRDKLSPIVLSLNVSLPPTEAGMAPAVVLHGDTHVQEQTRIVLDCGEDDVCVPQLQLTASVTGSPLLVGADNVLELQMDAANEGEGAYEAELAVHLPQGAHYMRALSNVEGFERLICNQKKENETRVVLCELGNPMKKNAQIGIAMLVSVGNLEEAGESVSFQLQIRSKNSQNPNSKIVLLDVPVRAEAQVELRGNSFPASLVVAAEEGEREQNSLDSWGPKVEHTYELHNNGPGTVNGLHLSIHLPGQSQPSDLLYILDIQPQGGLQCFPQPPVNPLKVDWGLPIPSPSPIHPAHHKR
Sequence of Integrin alpha-IIb/beta-3 (P08514 891-1039 limits assumed): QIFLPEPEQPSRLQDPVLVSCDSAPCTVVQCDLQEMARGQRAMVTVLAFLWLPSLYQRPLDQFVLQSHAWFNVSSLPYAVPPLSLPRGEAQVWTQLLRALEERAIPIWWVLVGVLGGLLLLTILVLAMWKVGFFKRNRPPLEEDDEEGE

IC50 [nM] | SMILES
> 10000 | CC(C)(C(=O)O)N1CCC(Nc2nc(-c3ccc(C(=N)N)cc3)cs2)CC1 [2-{4-[4-(4-Carbamimidoyl-phenyl)-thiazol-2-ylamino]-piperidin-1-yl}-2-methyl-propionic acid]
85 | COC(=O)CC(C(=O)O)N1CCC(Nc2nc(-c3ccc(C(=N)N)cc3)cs2)CC1 (configuration not stated) [2-{4-[4-(4-Carbamimidoyl-phenyl)-thiazol-2-ylamino]-piperidin-1-yl}-succinic acid 4-methyl ester]
250 | CC(C(=O)O)N1CCC(Nc2nc(-c3ccc(C(=N)N)cc3)cs2)CC1 (configuration not stated) [2-{4-[4-(4-carbamimidoyl-phenyl)-thiazol-2-ylamino]-piperidin-1-yl}-propionic acid]
1800 | N=C(N)c1ccc(-c2csc(NC3CCN(CCC(=O)O)CC3)n2)cc1 [3-{4-[4-(4-carbamimidoyl-phenyl)-thiazol-2-ylamino]-piperidin-1-yl}-propionic acid]
6000 | N=C(N)c1ccc(-c2csc(NC3CCN(C(C(=O)O)c4ccccc4Cl)CC3)n2)cc1 (configuration not stated) [4-[4-(4-carbamimidoyl-phenyl)-thiazol-2-ylamino]-piperidin-1-yl}-(2-chloro-phenyl)-acetic acid]
42 | N=C(N)c1ccc(-c2csc(NC3CCN(CC(=O)O)CC3)n2)cc1 [{4-[4-(4-Carbamimidoyl-phenyl)-thiazol-2-ylamino]-piperidin-1-yl}-acetic acid]
65 | N=C(N)c1ccc(-c2csc(NC3CCN(C(C(=O)O)c4ccccc4)CC3)n2)cc1 (configuration not stated) [{4-[4-(4-Carbamimidoyl-phenyl)-thiazol-2-ylamino]-piperidin-1-yl}-phenyl-acetic acid]

SMILES | IC50 [nM]
N=C(N)c1ccc(-c2csc(N(CCC(=O)O)C3CCN(CC(=O)O)CC3)n2)cc1 [3-[[4-(4-Carbamimidoyl-phenyl)-thiazol-2-yl]-(1-carboxymethyl-piperidin-4-yl)-amino]-propionic acid] | 46
N=C(N)c1ccc(-c2csc(N(CCCC(=O)O)C3CCN(CC(=O)O)CC3)n2)cc1 [4-[[4-(4-Carbamimidoyl-phenyl)-thiazol-2-yl]-(1-carboxymethyl-piperidin-4-yl)-amino]-butyric acid] | 96
N=C(N)c1ccc(-c2csc(N(Cc3ccccc3)C3CCN(CC(=O)O)CC3)n2)cc1 [(4-{Benzyl-[4-(4-carbamimidoyl-phenyl)-thiazol-2-yl]-amino}-piperidin-1-yl)-acetic acid] | 230
CN(c1nc(-c2ccc(C(=N)N)cc2)cs1)C1CCN(CC(=O)O)CC1 [(4-{[4-(4-carbamimidoyl-phenyl)-thiazol-2-yl]-methyl-amino}-piperidin-1-yl)-acetic acid] | 160
N=C(N)c1ccc(-c2csc(N(CC(=O)O)C3CCN(CC(=O)O)CC3)n2)cc1 [[[4-(4-Carbamimidoyl-phenyl)-thiazol-2-yl]-(1-carboxymethyl-piperidin-4-yl)-amino]-acetic acid] | 170
